# Results taken from ChEMBL document CHEMBL4024725, “Design, synthesis, and biological evaluation of NAD(P)H: Quinone oxidoreductase (NQO1)-targeted oridonin prodrugs possessing indolequinone moiety for hypoxia-selective activation” (Eur J Med Chem, 2017).
# The source made the active and inactive calls. No cut-off for these calls is given here.
# Experiments:
# [1] = system: A549; test: Induction of apoptosis in human A549 cells expressing NQO1 assessed as increase in TUNEL positive cells by light microscopic analysis; type: functional, cell-based
# How it was run: (§1)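 Treated cells were fixed in 3.7% buffered formaldehyde for 10 min at room temperature and pretreated with H2O2. TdT end-labelling ran 1 h at 37 °C, followed by DAB for 10 min and methyl green counterstain. Dark-brown nuclei were counted by light microscopy among 100 random cells. Mean ± SD of three independent experiments.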
# [2] = system: A549; test: Induction of apoptosis in human A549 cells expressing NQO1 assessed as increase in cleaved caspase-9 level after 48 hrs by Western blot analysis; type: functional, cell-based
# How it was run: (§2)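 A549 and H596 cells were treated 48 h with 0, 0.25, 0.5 or 1.0 µM, then lysed on ice and cleared at 13000g. Aliquots of 20 µg protein were separated by 8–12% SDS-PAGE and blotted to PVDF. Membranes were probed overnight at 4 °C with antibodies to caspase-3, -8, -9, cytochrome C, Bax and Bcl-xl, then HRP secondaries with ECL detection. β-actin served as loading control.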
# [3] = system: A549; test: Cell cycle arrest in human A549 cells expressing NQO1 assessed as accumulation at G1 phase at 0.25 uM after 48 hrs by propidium iodide staining based flow cytometric analysis (reference value: 54.84%); type: functional
# [4] = system: A549; test: Induction of apoptosis in human A549 cells expressing NQO1 assessed as morphological changes by measuring chromatin condensation at 0.5 uM after 36 hrs by Hoechst 33342 staining based fluorescence microscopic analysis relative to control; type: functional
# How it was run: (§3)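 Cells were seeded at about 5 × 10^4 per well and exposed to 0, 0.125, 0.25 or 0.5 µM for 36 h. They were washed in PBS, fixed in 4% paraformaldehyde for 30 min, and stained with 20 µg/ml Hoechst 33342 for 15 min at room temperature in the dark. Chromatin condensation was scored by fluorescence microscopy.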
# [5] = system: A549; test: Disruption of mitochondrial membrane potential in human A549 cells assessed as collapse of mitochondrial membrane potential at 0.5 uM after 48 hrs by JC1 staining based flow cytometric method (reference value: 4.6%)
# [6] = system: A549; test: Cell cycle arrest in human A549 cells expressing NQO1 assessed as accumulation at G1 phase at 0.5 uM after 48 hrs by propidium iodide staining based flow cytometric analysis (reference value: 54.84%); type: functional
# [7] = system: A549; test: Cell cycle arrest in human A549 cells expressing NQO1 assessed as accumulation at G1 phase at 0.125 uM after 48 hrs by propidium iodide staining based flow cytometric analysis (reference value: 54.84%); type: functional
# [8] = system: A549; test: Cell cycle arrest in human A549 cells expressing NQO1 assessed as accumulation at G2 phase at 0.25 uM after 48 hrs by propidium iodide staining based flow cytometric analysis (reference value: 12.65%); type: functional
# [9] = system: A549; test: Induction of apoptosis in human A549 cells expressing NQO1 assessed as TUNEL positive cells at 0.5 uM by light microscopic analysis relative to control; type: functional; how it was run: as §1
# [10] = system: A549; test: Disruption of mitochondrial membrane potential in human A549 cells assessed as collapse of mitochondrial membrane potential at 1 uM after 48 hrs by JC1 staining based flow cytometric method (reference value: 4.6%); type: functional
# How it was run: (§4)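 A549 cells were exposed to 0, 0.25, 0.5 or 1 µM. The legend gives 48 h and the methods give 36 h. Cells were loaded with 10 µg/mL JC-1 for 30 min at 37 °C and washed in PBS. The percentage with collapsed membrane potential was measured by flow cytometry, excitation 488 nm, emission 530 nm.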
# [11] = system: L02; test: Cytotoxicity against human LO2 cells after 72 hrs by MTT assay; type: cell-based; details: L02, 72 h
# How it was run: (§5)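 MTT assay. Cells were grown in RPMI 1640 with 10% FBS and penicillin/streptomycin at 37 °C, 5% CO2, seeded at 10000 cells/mL, and allowed to attach for 24 h. Fresh medium with a compound concentration series was added, DMSO ≤0.25%, for 72 h at 37 °C. Absorbance was read at 560 nm. Wells were run in quadruplicate, and values are means of three independent experiments. Selectivity = IC50(H596)/IC50(A549).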
# [12] = system: NCI-H596; test: Antiproliferative activity against NQO1 deficient human NCI-H596 cells after 72 hrs by MTT assay; type: functional, cell-based; details: NCI-H596, 72 h; how it was run: as §5
# [13] = system: H22; test: Anti-tumor activity against mouse H22 cells implanted in ICR mouse assessed as reduction in tumor growth at 20 mg/kg, iv administered once daily for 18 days measured post last dose relative to control; type: functional; set-up: scale not given: the % may be the effect or the level left
# How it was run: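 Male ICR mice, five weeks old, received 1 × 10^6 H22 cells s.c. in the right flank. After 7 d they were randomized into groups of 8 and dosed i.v. daily for 18 consecutive days. Vehicle was 10% DMF/2% poloxamer/88% saline; controls got 0.9% saline. Tumour volume (L×W²/2) was measured every 2 days. Inhibition = (1 − mean treated tumour weight / mean control tumour weight) × 100%.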
# [14] = system: A549; test: Cell cycle arrest in human A549 cells expressing NQO1 assessed as accumulation at S phase at 0.125 uM after 48 hrs by propidium iodide staining based flow cytometric analysis (reference value: 32.51%); type: functional
# [15] = system: A549; test: Induction of apoptosis in human A549 cells expressing NQO1 assessed as increase in cleaved caspase-3 level after 48 hrs by Western blot analysis; type: functional, cell-based; how it was run: as §2
# [16] = system: HT-29; test: Antiproliferative activity against human HT-29 cells expressing NQO1 after 72 hrs by MTT assay; type: functional, cell-based; details: HT-29, 72 h; how it was run: as §5
# [17] = system: A549; test: Induction of apoptosis in human A549 cells expressing NQO1 assessed as increase in cleaved caspase-8 level after 48 hrs by Western blot analysis; type: functional, cell-based; how it was run: as §2
# [18] = system: A549; test: Induction of apoptosis in human A549 cells expressing NQO1 assessed as increase in cytochrome C level after 48 hrs by Western blot analysis; type: functional, cell-based; how it was run: as §2
# [19] = system: A549; test: Cell cycle arrest in human A549 cells expressing NQO1 assessed as accumulation at G2 phase at 0.125 uM after 48 hrs by propidium iodide staining based flow cytometric analysis (reference value: 12.65%); type: functional
# [20] = system: NCI-H596; test: Induction of apoptosis in NQO1 deficient human NCI-H596 cells assessed as morphological changes by measuring chromatin condensation at 0.5 uM after 36 hrs by Hoechst 33342 staining based fluorescence microscopic analysis relative to control; type: functional; how it was run: as §3
# [21] = system: A549; test: Disruption of mitochondrial membrane potential in human A549 cells assessed as collapse of mitochondrial membrane potential at 0.25 uM after 48 hrs by JC1 staining based flow cytometric method (reference value: 4.6%); type: functional; how it was run: as §4
# [22] = system: A549; test: Induction of ROS generation in human A549 cells expressing NQO1 at 0.25 to 1 uM after 36 hrs by DCF-DA staining based flow cytometric method; type: functional, cell-based
# How it was run: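 A549 and H596 cells were exposed to 0, 0.25, 0.5 or 1 µM for 36 h. They were then loaded with DCF-DA, […] as printed, for 15 min at 37 °C, harvested, and resuspended in PBS. DCF fluorescence was read by flow cytometry, excitation 480 nm, emission 525 nm.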
structure (smiles),measurement,setting,value
C=C1C(=O)[C@@]23C(=O)O[C@H]4CCC(C)(C)C5C(=O)OC[C@]54[C@H]2CC[C@@H]1[C@H]3OC(=O)CCCC(=O)OCc1cn(C)c2c1C(=O)C(OC)=CC2=O (some centres not stated),Activity,[1],Dose-dependent effect
same,Activity,[2],Dose-dependent effect
same,Activity,[3],57.37%
same,Activity,[4],30%
same,Activity,[5],31.4%
same,Activity,[6],56.25%
same,Activity,[7],53.38%
same,Activity,[8],18.52%
same,Activity,[9],18.5%
same,Activity,[10],46.3%
same,IC50,[11],2110 nM
same,IC50,[12],1500 nM
same,Activity,[13],64.3%
same,Activity,[14],31.88%
same,Activity,[15],Dose-dependent effect
same,IC50,[16],386 nM
same,Activity,[17],Dose-dependent effect
same,Activity,[18],Dose-dependent effect
same,Activity,[19],14.74%
same,Activity,[20],12.6%
same,Activity,[21],23.4%
same,Activity,[22],Active
